For the assay, the system named is Rattus norvegicus. Kind of assay: Compound was evaluated for its antiallergic activity in rat passive cutaneous anaphylaxis (PCA) test by the intravenous administration. The format is functional. The essentials: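 Male Sprague–Dawley rats (250–300 g) sensitized intradermally on shaved backs with six twofold dilutions (typically 1:4–1:128) of rat anti-ovalbumin serum in 0.9% saline. After 72 h, compound given iv to groups of six just before iv challenge with 1% ovalbumin plus pontamine sky-blue. Killed at 20 min and wheal diameters measured. Inhibition computed against vehicle controls; ED50 from log-dose regression with 95% confidence limits.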

In ChEMBL document CHEMBL1122570, “Studies on 1,2,3-triazoles. 10. Synthesis and antiallergic properties of 9-oxo-1H,9H-benzothiopyrano[2,3-d]-1,2,3-triazoles and their S-oxides” (1984) one finds ED50 data, which are given here for ten compounds.

Molecules are shown by their SMILES. A value given as a limit tells only on which side of the number the result lay.

Regarding `O=c1c2ccccc2[s+]([O-])c2[nH]nnc12` (stereo not given), the ED50 is 1.23 mg/kg.
Take `Cc1ccc2sc3nnnc-3c(O)c2c1C`: the 50% effect level (ED50) was put at a dose of 3.18 mg/kg.
The same measure for `Cc1ccc2c(c1C)C(=O)c1[nH]nnc1S2(=O)=O`: above 1 mg/kg; for `Cc1ccc2sc3nnnc-3c(O)c2c1`: 11.4 mg/kg; for `COc1ccc2sc3nnnc-3c(O)c2c1`: 1.59 mg/kg.
Next, `Cc1cc2sc3nnnc-3c(O)c2cc1C`: 0.43 mg/kg.
The same measure for `Oc1c2nnnc-2sc2ccccc12`: 1.43 mg/kg; for `O=C1c2ccccc2S(=O)(=O)c2[nH]nnc21`: 6.14 mg/kg; for `Cc1cc2c(cc1C)S(=O)(=O)c1nn[nH]c1C2=O`: 0.6 mg/kg.
For `Cc1ccc2c(c1)C(=O)c1[nH]nnc1S2(=O)=O`, it took a dose of 5.88 mg/kg to reach the 50% effect level (ED50).
